According to ChEMBL document CHEMBL3091335, “Design and synthesis of potent and selective P2X₃ receptor antagonists derived from PPADS as potential pain modulators” (Eur J Med Chem, 2013):
Where a chain is given by its changes, count along the chain named. pIC50: −log10 of the molar value.

How the values were obtained:
[1] = target: T1, P2X purinoceptor 1 (Mus musculus, UniProt P51576); experiment: Antagonist activity at recombinant mouse P2X1 receptor expressed in Xenopus oocytes assessed as inhibition of ATP-induced ion current preincubated for 20 mins followed by ATP addition by two-electrode voltage clamp assay; assay type: cell-based
T1 sequence (P51576 whole entry): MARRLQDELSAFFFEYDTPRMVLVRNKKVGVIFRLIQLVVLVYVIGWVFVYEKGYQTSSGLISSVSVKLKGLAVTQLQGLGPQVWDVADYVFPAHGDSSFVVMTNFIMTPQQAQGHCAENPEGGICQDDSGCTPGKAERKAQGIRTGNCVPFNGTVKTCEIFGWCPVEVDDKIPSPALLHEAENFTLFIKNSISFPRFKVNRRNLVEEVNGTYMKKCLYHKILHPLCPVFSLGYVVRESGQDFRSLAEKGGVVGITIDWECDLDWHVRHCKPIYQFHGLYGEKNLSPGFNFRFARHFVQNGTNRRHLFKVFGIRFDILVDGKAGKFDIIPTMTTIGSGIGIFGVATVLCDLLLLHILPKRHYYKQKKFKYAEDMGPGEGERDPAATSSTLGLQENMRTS
How it was run: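 Defolliculated Xenopus oocytes were injected with mP2X1 or hP2X3 cRNA (40 nL), held 24 h at 18 °C in Barth's solution, then stored at 4 °C for up to 12 days. Two-electrode voltage clamp was run at Vh −70 mV in HEPES/BaCl2 buffer at pH 7.5. ATP was superfused for 60–120 s with 20 min washout. Currents were normalized to the ATP response, giving % inhibition or IC50 from inhibition curves; mean ± SEM, n≥3.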

[2] = target: T2, P2X purinoceptor 1 (Rattus norvegicus, UniProt P47824); experiment: Antagonist activity at recombinant rat P2X1 receptor expressed in Xenopus oocytes assessed as ion flux stimulation; assay type: cell-based
T2 sequence (P47824 whole entry): T1 sequence (P51576 whole entry) with G60D, M108V, A113T, H180R, L223Q, S231N, E260K, R314H, R381H, A384V

[3] = target: T3, P2X purinoceptor 7 (Homo sapiens, UniProt Q99572); experiment: Antagonist activity at human P2X7 receptor expressed in HEK293 cells assessed as inhibition of BzATP-induced accumulation of ethidium+ after 120 mins by fluorescence assay; assay type: cell-based
T3 sequence (Q99572 whole entry): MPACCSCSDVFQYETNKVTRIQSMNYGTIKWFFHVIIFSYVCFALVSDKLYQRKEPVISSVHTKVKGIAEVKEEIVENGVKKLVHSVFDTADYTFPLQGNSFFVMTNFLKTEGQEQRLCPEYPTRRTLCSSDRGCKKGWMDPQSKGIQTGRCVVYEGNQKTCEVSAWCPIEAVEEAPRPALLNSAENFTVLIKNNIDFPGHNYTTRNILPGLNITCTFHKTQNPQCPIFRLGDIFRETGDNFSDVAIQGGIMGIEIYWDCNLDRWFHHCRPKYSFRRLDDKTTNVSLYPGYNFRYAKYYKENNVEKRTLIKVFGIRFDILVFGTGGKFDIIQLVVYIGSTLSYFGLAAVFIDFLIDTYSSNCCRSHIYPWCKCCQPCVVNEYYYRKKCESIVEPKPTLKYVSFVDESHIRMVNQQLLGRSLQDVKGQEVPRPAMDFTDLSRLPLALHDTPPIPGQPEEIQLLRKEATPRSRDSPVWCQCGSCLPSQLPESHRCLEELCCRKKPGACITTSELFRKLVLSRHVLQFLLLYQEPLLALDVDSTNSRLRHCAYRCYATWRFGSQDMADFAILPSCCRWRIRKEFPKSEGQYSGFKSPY

[4] = target: T3, P2X purinoceptor 7; experiment: Antagonist activity at recombinant human P2X7 receptor assessed as inhibition of BzATP-mediated Yo-Pro uptake measured for 1 hr by FLIPR assay

pIC50 [1]	pIC50 [2]	pIC50 [3]	pIC50 [4]	Compound
7.52	7.37	–	–	Cc1nc(/N=N/c2ccc(C(=O)O)cc2)c(COP(=O)(O)O)c(C=O)c1O
–	–	6.80	6.68	CN([C@@H](Cc1ccc(OS(=O)(=O)c2cccc3cnccc23)cc1)C(=O)N1CCN(c2ccccc2)CC1)S(=O)(=O)c1cccc2cnccc12
